The record followed here is ChEMBL document CHEMBL1140738, “New trisubstituted 1,2,4-triazole derivatives as potent ghrelin receptor antagonists. 3. Synthesis and pharmacological in vitro and in vivo evaluations” (J Med Chem, 2008).

In assay [1] the test system is Rattus norvegicus. Briefly: Inhibition of hexarelin induced food intake in rat at 80 ug/kg, sc. It counts as functional.
Assay [2] relates to Rattus norvegicus. Put plainly: Inhibition of hexarelin induced food intake per 100 gm of body weight in rat at 80 ug/kg, sc after 6 hrs. It counts as functional. An outline of the steps: (§1)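 Rats dosed subcutaneously with compound (160 µg/kg alone, or graded 20, 80, 160, 320 µg/kg) with or without hexarelin 80 µg/kg sc. Cumulative food intake at 2 and 6 h expressed as g food per 100 g body weight; % variation versus hexarelin at 6 h = 100 × (compound+hexarelin − hexarelin)/hexarelin.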

Assay [3] concerns Rattus norvegicus. Briefly: Inhibition of hexarelin induced food intake per 100 gm of body weight in rat at 320 ug/kg, sc after 2 hrs. Type of assay: functional. An outline of the steps:
as §1

The subject of assay [4] is Rattus norvegicus. Briefly: Inhibition of hexarelin induced food intake per 100 gm of body weight in rat at 20 ug/kg, sc after 2 hrs. Type of assay: functional. An outline of the steps: as §1
The target of assay [5] is T1, Growth hormone secretagogue receptor type 1 (Homo sapiens, UniProt Q92847). Put plainly: Agonist activity at GHSR1a expressed in CHO cells assessed as accumulation of intracellular calcium level at 10 uM relative to ghrelin. It counts as functional, cell-based. An outline of the steps: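 CHO cells transiently expressing GHS-R1a; intracellular Ca2+ accumulation read as fluorescence output. Increasing agonist concentrations were tested for dose-response; single-point activation at 10^-5 M is expressed as percent of the maximal response to ghrelin at 10^-7 M (100%).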
On the technique in general: Calcium flux is commonly read through the fluorescence of an indicator in the cells.

For assay [6], the target named is Motilin receptor (Homo sapiens) (UniProt O43193). Briefly: Binding affinity at motilin receptor at 10 uM.
Assay [7] deals with Rattus norvegicus. Put plainly: Inhibition of hexarelin induced food intake in rat at 20 ug/kg, sc. Type of assay: functional.
The target of assay [8] is T2, Cholecystokinin receptor type A (Homo sapiens) (UniProt P32238).
T2 sequence (whole entry): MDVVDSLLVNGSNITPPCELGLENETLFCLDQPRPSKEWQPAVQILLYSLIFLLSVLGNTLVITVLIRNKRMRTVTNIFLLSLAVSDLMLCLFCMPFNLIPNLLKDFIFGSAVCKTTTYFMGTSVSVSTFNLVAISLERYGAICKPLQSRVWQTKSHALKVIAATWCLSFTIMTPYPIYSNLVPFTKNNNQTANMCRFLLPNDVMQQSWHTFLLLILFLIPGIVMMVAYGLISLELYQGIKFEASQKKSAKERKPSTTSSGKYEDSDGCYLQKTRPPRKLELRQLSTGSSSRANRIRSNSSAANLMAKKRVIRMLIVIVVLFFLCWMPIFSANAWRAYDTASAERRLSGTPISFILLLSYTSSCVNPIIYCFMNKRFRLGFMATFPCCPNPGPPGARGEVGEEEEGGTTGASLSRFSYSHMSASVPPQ
Put plainly: Binding affinity at CCK1 receptor at 10 uM.

For assay [9], the system named is Rattus norvegicus. Briefly: Effect on growth hormone secretion at 160 ug/kg, sc. It counts as functional. An outline of the steps: (§2)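 Infant rats given sc injection of compound at 160 µg/kg and/or hexarelin at 80 µg/kg; plasma rat GH measured (ng/mL).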
The target of assay [10] is Substance-P receptor (Homo sapiens) (UniProt P25103). Briefly: Binding affinity at tachykinin 2 receptor at 10 uM.
Assay [11] concerns the target T1, Growth hormone secretagogue receptor type 1. Briefly: Displacement of 125I]-His9-ghrelin from human GHSR1a expressed in LLCPK1 cells. Type of assay: cell-based, LLC-PK1. An outline of the steps: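 Competition binding with membranes from LLC PK-1 cells transiently transfected with human GHS-R1a, incubated with 125I-His9-ghrelin and increasing concentrations of compound.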

Assay [12] deals with Rattus norvegicus. Briefly: Inhibition of hexarelin induced food intake per 100 gm of body weight in rat at 320 ug/kg, sc after 6 hrs. It counts as functional. An outline of the steps:
as §1

In assay [13] the test system is Rattus norvegicus. Put plainly: Inhibition of hexarelin induced food intake per 100 gm of body weight in rat at 160 ug/kg, sc after 6 hrs. It counts as functional. An outline of the steps: as §1
Assay [14] concerns Rattus norvegicus. Put plainly: Inhibition of hexarelin induced food intake per 100 gm of body weight in rat at 160 ug/kg, sc after 2 hrs. Type of assay: functional. An outline of the steps:
as §1

In assay [15] the test system is Rattus norvegicus. Briefly: Inhibition of hexarelin induced food intake per 100 gm of body weight in rat at 20 ug/kg, sc after 6 hrs. It counts as functional. An outline of the steps:
as §1

The target of assay [16] is T1, Growth hormone secretagogue receptor type 1. Briefly: Antagonist activity at GHSR1a expressed in CHO cells assessed as inhibition of ghrelin induced accumulation of intracellular calcium. Type of assay: functional, cell-based. An outline of the steps:
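Antagonism measured in CHO cells transiently transfected with GHS-R1a: ghrelin dose-response curves of [Ca2+]i accumulation (fluorescence) run in the presence of various concentrations of test compound.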

Assay [17] deals with Rattus norvegicus. Put plainly: Inhibition of hexarelin induced food intake per 100 gm of body weight in rat at 80 ug/kg, sc after 2 hrs. Type of assay: functional. An outline of the steps:
as §1

For assay [18], the system named is Rattus norvegicus. Briefly: Effect on growth hormone secretion in infant rat at 80 ug/kg, sc at 160 ug/kg, sc in presence of hexarelin. Type of assay: functional. An outline of the steps: as §2
Assay [19] addresses Vasopressin V1a receptor (Homo sapiens) (UniProt P37288). Briefly: Binding affinity at vasopressin 1a receptor at 10 uM.

Activity calls are given as the source filed them. The rule behind the calls is not given here.

As usually defined, the inhibition in vivo is the change of the read-out against control, counted positive when it falls. The term IC50 denotes the point on the concentration scale where inhibition reaches its midpoint. A high value points to weaker potency. In general, Kb refers to the affinity of an antagonist, worked out from how it opposes an agonist.

T1 sequence (Q92847 whole entry): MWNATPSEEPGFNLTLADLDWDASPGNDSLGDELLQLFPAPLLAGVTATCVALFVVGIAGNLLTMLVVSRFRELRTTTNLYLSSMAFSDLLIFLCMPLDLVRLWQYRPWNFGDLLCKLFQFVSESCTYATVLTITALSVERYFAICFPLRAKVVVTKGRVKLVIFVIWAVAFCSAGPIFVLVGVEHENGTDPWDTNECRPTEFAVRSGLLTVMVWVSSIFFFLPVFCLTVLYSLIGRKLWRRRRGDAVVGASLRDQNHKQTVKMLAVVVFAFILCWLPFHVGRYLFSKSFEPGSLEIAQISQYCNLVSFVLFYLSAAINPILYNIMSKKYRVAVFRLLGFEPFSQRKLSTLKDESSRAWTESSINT
Substance-P receptor (Homo sapiens), sequence (P25103 whole entry): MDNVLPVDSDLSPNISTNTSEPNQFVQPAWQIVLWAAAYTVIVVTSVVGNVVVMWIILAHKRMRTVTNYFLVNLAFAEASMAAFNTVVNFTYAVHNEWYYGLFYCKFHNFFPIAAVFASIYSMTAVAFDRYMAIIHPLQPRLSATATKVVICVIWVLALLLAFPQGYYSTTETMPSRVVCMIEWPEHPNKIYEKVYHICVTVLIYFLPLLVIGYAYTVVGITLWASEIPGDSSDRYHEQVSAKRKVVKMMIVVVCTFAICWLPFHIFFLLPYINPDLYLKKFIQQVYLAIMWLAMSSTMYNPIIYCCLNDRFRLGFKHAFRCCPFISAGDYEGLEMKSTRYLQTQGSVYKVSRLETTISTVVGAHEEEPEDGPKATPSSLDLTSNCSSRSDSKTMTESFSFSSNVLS
Vasopressin V1a receptor (Homo sapiens), sequence (P37288 whole entry, looked up): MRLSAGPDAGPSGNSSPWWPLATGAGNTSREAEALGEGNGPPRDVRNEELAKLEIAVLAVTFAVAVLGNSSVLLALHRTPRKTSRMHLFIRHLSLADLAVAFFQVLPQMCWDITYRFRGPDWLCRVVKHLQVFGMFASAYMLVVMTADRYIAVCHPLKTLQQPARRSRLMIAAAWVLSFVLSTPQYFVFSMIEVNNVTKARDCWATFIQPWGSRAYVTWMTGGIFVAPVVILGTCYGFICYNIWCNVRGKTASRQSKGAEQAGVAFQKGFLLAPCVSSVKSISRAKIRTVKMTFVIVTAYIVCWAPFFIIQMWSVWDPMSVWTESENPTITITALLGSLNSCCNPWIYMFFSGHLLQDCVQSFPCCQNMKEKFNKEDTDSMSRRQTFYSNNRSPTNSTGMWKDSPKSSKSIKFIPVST
Motilin receptor (Homo sapiens), sequence (O43193 whole entry): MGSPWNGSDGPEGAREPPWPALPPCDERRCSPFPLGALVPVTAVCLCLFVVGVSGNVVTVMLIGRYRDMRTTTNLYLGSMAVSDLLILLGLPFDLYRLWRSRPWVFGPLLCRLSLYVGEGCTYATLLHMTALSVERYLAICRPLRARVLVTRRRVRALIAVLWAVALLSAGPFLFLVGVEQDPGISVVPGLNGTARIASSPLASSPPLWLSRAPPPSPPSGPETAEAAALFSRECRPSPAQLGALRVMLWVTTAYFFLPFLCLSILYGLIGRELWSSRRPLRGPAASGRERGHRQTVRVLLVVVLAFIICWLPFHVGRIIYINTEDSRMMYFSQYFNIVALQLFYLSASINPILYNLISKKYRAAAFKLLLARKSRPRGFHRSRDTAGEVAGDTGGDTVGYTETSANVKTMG

Turning to `COc1ccc(Cn2c(CCc3ccccc3)nnc2[C@@H](Cc2c[nH]c3ccccc23)NC(=O)c2ccccn2)c(OC)c1`, the inhibition in vivo at 0.08 mg/kg in assay [1] was -98%. Besides, the Activity was 0.02 g in assay [2]; 1.23 g in [3]; 0.56 g in assay [4]; 0% in assay [5]; 13.06 ng/mL in assay [9]; 1.23 g in assay [12]. Further, the Activity in [13] came to 0.21 g; in assay [14] it was 0.21 g; in [15], 0.56 g; in assay [17], 0.02 g; in assay [18] it was 138.39 ng/mL. Further, the result in assay [6], in [8], in assay [10] and in [19] was Active. The inhibition in vivo at 0.02 mg/kg in assay [7] was -44%. In assay [11], this molecule yielded an IC50 of 0.0011 µM. In addition, the Kb in assay [16] is 0.025 µM.
